In the library only some 3.8% were active in any assay of this set; here they are far more common.
KCNQ1 pot = potentiators or activators of KCNQ1 channel, primary screen, cell-based, thallium flux, high-throughput. actives 0.35% (n = 310,000). Potassium voltage-gated channel subfamily KQT member 1 (Homo sapiens), P51787. B-score at 10 µM. CHO-K1 KCNQ1, thallium flux FluxOR fluorescence; hits give high values;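 active = fluorescence ratio B-score, a plate-corrected score, at least three library SD, with initial intensity B-score within 5 SD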
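Test system: CHO-K1 cells stably expressing KCNQ1 / Medium: assay buffer / Also added: depolarizing K+/Tl+ stimulus, K2SO4 and Tl2SO4 each 12.5 mM in 5x stock / Incubation: 90 min dye loading and 20 min compound exposure, both at room temperature / Signal: thallium influx via FluxOR fluorescence, kinetic imaging / Evaluation: B score of baseline-normalized fluorescence ratio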
Kir21 inh = inhibitors of mouse Kir2.1 inward-rectifier potassium channel | B-score at 10 µM | Inward rectifier potassium channel 2 (Mus musculus), P35561 | AID 1672, 2009 | HEK293-Kir2.1, FluxOR thallium flux fluorescence; hits give low values | actives 0.85% (n = 310,000);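 active = fluorescence ratio B-score at or below minus 3 SD of library scores, with starting-brightness B-score within 2 SD, cut at about -4.2 in these data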;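 also: channel flux triggered by added potassium and thallium sulfate stimulus; B-score of peak minus minimum fluorescence over baseline after thallium stimulus; more negative B-score means stronger Kir2.1 block with less thallium influx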
KCNQ1 inh = inhibitors of human KCNQ1 channel, primary screen, cell-based, thallium flux, high-throughput | actives 1.3% (n = 310,000) | CHO-K1 KCNQ1, FluxOR thallium flux fluorescence; hits give high values | B-score at 10 µM | Potassium voltage-gated channel subfamily KQT member 1 (Homo sapiens), P51787;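 active = compounds whose thallium flux B-score, printed positive for inhibition, exceeds three library SD while starting fluorescence stays within three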;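 also: channel opened by potassium depolarization with thallium stimulus after 20 min compound exposure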
KCNK3 block = human KCNK3 channel inhibitors, primary screen, CHO cells, FluxOR thallium flux, B-score | actives 0.84% (n = 340,000) | FluxOR fluorescence; hits give low values | B-score at 10 µM | AID 602410, 2012 | Potassium channel subfamily K member 3 (Homo sapiens), O14649;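 active = B-score under library mean minus 4 SD, starting fluorescence ratio at most library mean plus 5 SD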;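 also: more negative B-score means stronger inhibition of thallium flux through KCNK3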
Target sequence (O14649 whole entry, looked up): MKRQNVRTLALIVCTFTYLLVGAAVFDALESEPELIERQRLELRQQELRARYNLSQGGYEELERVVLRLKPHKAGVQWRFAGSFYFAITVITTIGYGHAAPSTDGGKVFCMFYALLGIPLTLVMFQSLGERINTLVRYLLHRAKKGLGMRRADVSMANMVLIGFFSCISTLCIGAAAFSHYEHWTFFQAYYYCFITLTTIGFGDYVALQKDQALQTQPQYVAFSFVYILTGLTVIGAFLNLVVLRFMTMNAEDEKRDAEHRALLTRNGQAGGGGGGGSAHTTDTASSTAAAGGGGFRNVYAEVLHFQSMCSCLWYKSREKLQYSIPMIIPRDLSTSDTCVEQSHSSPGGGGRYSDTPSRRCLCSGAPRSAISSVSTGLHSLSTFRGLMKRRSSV
hERG rescue = hERG rescue from dofetilide block, primary screen, cell-based, CHO-hERG, FluxOR thallium flux, dofetilide IC70. dofetilide IC70 present. AID 1511, 2009. actives 0.51% (n = 310,000). Voltage-gated inwardly rectifying potassium channel KCNH2 (Homo sapiens), Q12809. activation (rescue from dofetilide block), less the hit threshold, % at 10 µM;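 active = activation above the mean of controls blocked by dofetilide plus 5 SD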;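 also: thallium influx through hERG after potassium depolarization seen as dye fluorescence rise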
KCNK9 inh = KCNK9 potassium channel inhibitors, primary screen, HEK293 cells, thallium flux | FluxOR thallium flux fluorescence; hits give low values | Potassium channel subfamily K member 9 (Homo sapiens), Q9NPC2 | actives 1.2% (n = 310,000) | B-score at 10 µM;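 active = ratio B-score over 3 SD below the library mean, with starting fluorescence within 5 SD of its mean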;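 also: negative B-score means less thallium flux so channel inhibition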
* marks the source's active call; other numbers are inactive results; i = inactive; . = not tested or not shown.

SMILES	KCNQ1 pot	Kir21 inh	KCNQ1 inh	KCNK3 block	hERG rescue	KCNK9 inh
CCCCC1C(=O)N(c2ccccc2)N(c2ccc(O)cc2)C1=O (stereo not drawn)	.	.	.	-10.3*	.	.
CCOC(=O)c1c(NC(C)=O)sc2c(OCC(O)CNC(C)(C)C)c(Br)ccc12 (stereo not drawn)	i	-6.06*	i	i	-16.4	i
COc1cccc(NC(=O)Nc2nc(SC)ns2)c1	i	-0.3	i	i	0.4	i
COc1ccc(COCC(O)CN(Cc2ccco2)Cc2ccccc2O)cc1 (stereo not drawn)	i	-6.69*	i	i	-11.6	i
COc1ccccc1OCC(=O)Nc1oc(-c2ccccc2)c(-c2ccccc2)c1C#N	.	.	.	-9.38*	.	.
COc1cccc(CN2CCN(Cc3ccc4c(NC(C)=O)cccc4n3)CC2CCO)c1 (stereo not drawn)	i	0.12	i	i	-6.7	i
O=C(COC(=O)/C=C/c1ccc(F)cc1)Nc1ccc(S(=O)(=O)N2CCOCC2)cc1	.	.	.	i	.	.
COc1cccc(/C=C/C(=O)OCC(=O)Nc2ccc(Cl)cn2)c1	i	0.6	i	i	5.8*	i
COc1ccc(CC(=O)OCc2nnc(-c3ccccc3)o2)cc1	i	0.5	i	i	-5.2	i
O=C(c1cc2cc(F)ccc2[nH]1)N1CCN(C(=O)c2ccco2)CC1	i	0	i	i	-6.2	i
COC(=O)C1=C(C(=O)OC)[C@@H]2N(Cc3ccccc3)c3ccccc3[C@@]23C[C@@H](C(=O)OC)N(C(=O)C2CCC2)C3=N1	i	-1.73	i	.	-5.2	-7.69*
O=C(C[n+]1cccc(O)c1)NCc1ccc(Cl)cc1	i	-1.05	i	i	-6.8	i
COc1ccc(NCC(=O)Nc2cccc(C(F)(F)F)c2)cc1S(=O)(=O)N1CCOCC1	.	.	.	i	.	.
O=C(O)CCc1cc(I)c(Oc2ccc(O)c(I)c2)c(I)c1	49*	-0.74	i	.	29.0*	i
O=C(NCc1ccc2c(c1)OCO2)C1CC(=O)N(C2CCCCCC2)C1 (stereo not drawn)	i	0.73	i	i	5.4*	i
COc1ccc2c(c1)[nH]c1c(N3CCN(Cc4ccc5c(c4)OCO5)CC3)ncnc12	i	-1.18	9*	i	-35.6	i
CC(OC(=O)COc1ccc(Nc2ccccc2)cc1)C(=O)N(C)c1ccccc1 (stereo not drawn)	i	1.51	i	i	-12.4	i
COc1cc(C2NC(=O)NC(C)=C2C(=O)OCc2ccccc2)ccc1O (stereo not drawn)	i	0.34	i	i	-10.8	i
O=C(c1cnc2c(c1)COc1ccc(Cl)cc1-2)c1ccccc1O	i	-1.56	i	i	-2.8	i
CC1Cc2ccccc2N1C(=O)Cn1c(=O)oc2cc(S(=O)(=O)N3CCCCC3)ccc21 (stereo not drawn)	i	0.07	i	i	-7.6	-7.23*
O=C1C2C3C=CC(C3)C2C(=O)N1/N=C/c1cc(Br)cc([N+](=O)[O-])c1O (stereo not drawn)	i	2.17	7*	i	-6.3	i
Cc1occc1C(=O)NCCCCNC(=O)c1ccoc1C	i	-0.34	i	i	-9.0	i
Cc1c(C(=O)Nc2ccc3c(c2)OCCO3)sc2ncnc(N3CCCCC3C)c12 (stereo not drawn)	i	0.73	i	i	-16.0	i
N#Cc1ccc(-c2ccc(Cl)cc2)nc1SCC(=O)c1cccc(Cl)c1	i	0.93	i	i	-5.4	i
OC(c1ccccc1)c1nc2ccccc2[nH]1 (stereo not drawn)	i	0	i	i	-7.2	i
SMILES	KCNQ1 pot	Kir21 inh	KCNQ1 inh	KCNK3 block	hERG rescue	KCNK9 inh
CC(=O)c1c(C)[nH]c(C(=O)Nc2ccc(C)c(S(=O)(=O)N(C)C)c2)c1C	i	-5.31	i	i	-6.4	i
Cc1ccc(OCC(=O)Nc2oc(-c3ccccc3)c(-c3ccccc3)c2C#N)cc1	i	0.36	6*	i	-3.8	i
CCn1cc(CCC(=O)NC(C)c2ccccc2)c2ccccc21 (stereo not drawn)	i	-6.11*	i	i	-3.7	i
O=C(CCC(=O)N1CCN(Cc2ccc(F)cc2)CC1)Nc1nnc(C(F)(F)F)s1	i	-0.39	i	i	-8.1	i
Cc1cc(NC(=O)CSCC(=O)Nc2nc3ccccc3s2)no1	.	.	.	i	.	.
O=C(CN1C(=O)c2cccnc2Oc2ccc(Cl)cc21)Nc1ccccc1F	i	1.49	i	i	-8.3	-6.75*
COC(=O)c1ccccc1NC(=S)N(Cc1ccc2c(c1)OCO2)Cc1cc2ccc(C)cc2[nH]c1=O	i	-0.01	6*	i	-7.4	i
C=CCOc1ccc(C2OC34CCCCC3C(C#N)(C#N)C2(C#N)C(=N)O4)cc1 (stereo not drawn)	i	0.05	i	i	5.6*	i
CN1CCCN(C(=O)c2cc(-c3ccc(Cl)c(Cl)c3Cl)nc3ccccc23)CC1	i	-4.78*	i	i	-13.4	i
CC(C)(C)c1ccc(-c2nnc(SCCC#N)n2C2CCCC2)cc1	i	0.5	6*	i	-17.7	i
COc1ccc(NC(=S)Nc2ccccc2OC)c(OC)c1	i	1.58	i	i	-13.3	i
CCOC(=O)C1=C(C)N=c2s/c(=C\c3ccc(OCC(=O)O)cc3)c(=O)n2C1c1ccc(Cl)cc1 (stereo not drawn)	i	-1.1	7*	i	-6.6	i
CC(=O)N=c1cccc(NC(C)=O)n1O	i	2.4	i	i	-0.9	i
O=C(Nc1ccccc1)c1ccccc1OS(=O)(=O)c1ccccc1	i	-0.7	i	i	-4.3	i
COc1ccc(NC(=S)NCCC(c2ccccc2)c2ccccc2)c(OC)c1	29*	1.39	i	i	-10.9	i
Cc1ccc(C)c(N2CCN(CCCNC(=O)Cn3cccc3C(=O)c3ccccc3)CC2)c1	i	-5.43*	i	i	-17.3	i
COc1ccc(CCn2c(-c3ccc(OC)cc3)nc3c(c(=O)c4ccccc4n3C)c2=O)cc1	i	-0.05	i	i	-1.1	i
CC(C)NC(=O)CCCc1cn(C)c2ccccc12	i	1.1	i	i	1.2	i
CCOC(=O)c1ccc(NC(=S)NC(=O)COc2ccccc2)cc1	i	1.12	i	i	7.6*	i
Cc1ccc(NC(=O)c2cc(-c3ccccc3)nn2-c2ccccc2)c(Br)c1	i	-0.51	i	i	-2.3	i
CCOc1ccc(NS(=O)(=O)c2ccc(OC)c(C)c2)cc1	i	-7.51*	i	i	-9.1	i
Cc1ccc(N(C)S(=O)(=O)c2ccc(-c3cc(C)no3)s2)cc1	i	-1.06	i	i	-5.9	i
